These results are taken from ChEMBL document CHEMBL3259714, “Pyrazolo[4,3-e][1,2,4]triazine sulfonamides as carbonic anhydrase inhibitors with antitumor activity” (Bioorg Med Chem, 2014).

Bounds are passed on as bounds.

Broadly, the IC50 is the concentration at which inhibition is half-maximal. In general, Ki refers to a dissociation constant, usually derived from enzyme kinetics or from competition with a known ligand. Read a low Ki as a stronger hold on the target.

For one assay, the system named is MDA-MB-231. Briefly: Cytostatic activity against human MDA-MB-231 cells assessed as inhibition of DNA synthesis after 24 hrs by [3H]thymidine incorporation assay. The class given is functional, cell-based.
Conditions: not given
The gist of the method: (§1)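 Cells kept in DMEM with 10% FBS and penicillin/streptomycin at 37 °C. Seeded in 6-well plates and grown to about 80% confluency, in DMEM without phenol red with 10% CPSR1. Exposed to a range of concentrations plus 0.5 μCi [³H]-thymidine for 24 h at 37 °C. Cells trypsinized and washed with cold PBS until wash dpm matched the reagent control. Uptake counted by liquid scintillation as dpm/well. IC50 is mean ± S.D. of four independent experiments.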
For orientation: Dividing cells build labelled thymidine or BrdU into new DNA.
`CCOc1ccc(S(=O)(=O)N2CCCC2)cc1-c1nnc2c(n1)c(C)nn2C`: the concentration for half-maximal inhibition (IC50) was determined as 159 µM and the inhibition entry was “Dose-dependent effect”.

For `CCOc1ccc(S(=O)(=O)N2CCCCC2)cc1-c1nnc2c(n1)c(C)nn2C`, the IC50 amounted to 126 µM and the inhibition entry is “Dose-dependent effect”.

For the compound `CCOc1ccc(S(=O)(=O)N2CCN(C)CC2)cc1-c1nnc2c(n1)c(C)nn2C`, the concentration for half-maximal inhibition (IC50) is 152 µM and the inhibition result is “Dose-dependent effect”.

`CCOc1ccc(S(=O)(=O)NCCN)cc1-c1nnc2c(n1)c(C)nn2C`: the IC50 is 200 µM and the inhibition entry is “Dose-dependent effect”.

For the compound `O=C(O)CCCc1ccc(N(CCCl)CCCl)cc1` [CHLORAMBUCIL], the inhibition result is “Dose-dependent effect”.

Turning to `CCOc1ccc(S(=O)(=O)NCCN2CCOCC2)cc1-c1nnc2c(n1)c(C)nn2C`, the IC50 was 156 µM and the inhibition entry was “Dose-dependent effect”.

For another assay, the target named is Carbonic anhydrase 2 (Homo sapiens, UniProt P00918). Briefly: Inhibition of human carbonic anhydrase 2-mediated CO2 hydration preincubated for 15 mins by stopped-flow assay.
Conditions: not given
Compound `Cc1nn(C)c2nnc(Nc3ccc(S(N)(=O)=O)cc3)nc12` returned a Ki of 0.008 µM.

In the case of `Cc1nn(C)c2nnc(Nc3ccccc3)nc12`, the Ki turned out to be 0.826 µM.

`Cc1nn(C)c2nnc(S(C)(=O)=O)nc12`: the affinity corresponds to a Ki of 0.774 µM.

Another assay deals with MCF7. Briefly: Inhibition of collagen synthesis in human MCF7 cells assessed as 5-[3H]-proline incorporation into proteins susceptible to action of bacterial collagenase after 24 hrs.
Conditions: not given
The class given is functional, cell-based. The method, boiled down: (§2)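 Cells labelled 24 h in growth medium with 5-[³H]proline (5 μCi/mL, 28 Ci/mmol) at a range of compound concentrations. Collagen share of incorporated label found by digesting proteins with purified Clostridium histolyticum collagenase (Peterkofsky method). Cell and medium fractions combined. IC50 is the mean ± S.D. of three independent experiments run in duplicate.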
Turning to `O=C(O)CCCc1ccc(N(CCCl)CCCl)cc1` [CHLORAMBUCIL], the IC50 came to 52 µM.

In the next assay the target is Carbonic anhydrase 1 (Homo sapiens, UniProt P00915). Briefly: Inhibition of human carbonic anhydrase 1-mediated CO2 hydration preincubated for 15 mins by stopped-flow assay.
Sequence of Carbonic anhydrase 1 (P00915 whole entry): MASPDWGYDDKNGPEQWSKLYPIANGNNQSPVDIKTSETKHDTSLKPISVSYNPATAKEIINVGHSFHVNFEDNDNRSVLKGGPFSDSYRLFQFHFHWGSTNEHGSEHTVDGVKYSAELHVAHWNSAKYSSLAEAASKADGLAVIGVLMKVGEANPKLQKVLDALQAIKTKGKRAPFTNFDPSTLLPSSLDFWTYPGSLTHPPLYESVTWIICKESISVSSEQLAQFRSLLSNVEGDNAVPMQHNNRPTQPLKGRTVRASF
Conditions: not given
Regarding `Cc1nn(C)c2nnc(Nc3ccc(S(N)(=O)=O)cc3)nc12`, the Ki was 0.27 µM.

As for `Cc1nn(C)c2nnc(Nc3ccccc3)nc12`, the Ki is above 50 µM.

For `Cc1nn(C)c2nnc(S(C)(=O)=O)nc12`, the inhibition constant Ki was above 50 µM.

The next assay has as its system MCF7. Briefly: Cytostatic activity against human MCF7 cells assessed as inhibition of DNA synthesis after 24 hrs by [3H]thymidine incorporation assay. The class given is functional, cell-based.
Conditions: not given
The gist of the method: as §1
Regarding `CCOc1ccc(S(=O)(=O)N2CCCC2)cc1-c1nnc2c(n1)c(C)nn2C`, the half-maximal inhibitory concentration (IC50) was 130 µM and the inhibition entry was “Dose-dependent effect”.

In the case of `CCOc1ccc(S(=O)(=O)N2CCCCC2)cc1-c1nnc2c(n1)c(C)nn2C`, the half-inhibitory concentration (IC50) amounted to 112 µM and the inhibition result was “Dose-dependent effect”.

On to `CCOc1ccc(S(=O)(=O)N2CCN(C)CC2)cc1-c1nnc2c(n1)c(C)nn2C`, for which the half-inhibitory concentration (IC50) worked out at 140 µM and the inhibition result was “Dose-dependent effect”.

As for `CCOc1ccc(S(=O)(=O)NCCN)cc1-c1nnc2c(n1)c(C)nn2C`, the concentration for half-maximal inhibition (IC50) was above 200 µM and the inhibition entry was “Dose-dependent effect”.

For `O=C(O)CCCc1ccc(N(CCCl)CCCl)cc1` [CHLORAMBUCIL], the inhibition result is “Dose-dependent effect”.

In the case of `CCOc1ccc(S(=O)(=O)NCCN2CCOCC2)cc1-c1nnc2c(n1)c(C)nn2C`, the half-inhibitory concentration (IC50) was determined as 145 µM and the inhibition entry is “Dose-dependent effect”.

Another assay concerns MDA-MB-231. The assay is described as follows: Inhibition of collagen synthesis in human MDA-MB-231 cells assessed as 5-[3H]-proline incorporation into proteins susceptible to action of bacterial collagenase after 24 hrs. The class given is functional, cell-based.
Conditions: not given
The gist of the method:
as §2
As to `O=C(O)CCCc1ccc(N(CCCl)CCCl)cc1` [CHLORAMBUCIL], the concentration for half-maximal inhibition (IC50) stood at 72 µM.

The subject of another assay is MCF7. Briefly: Cytotoxicity against human MCF7 cells assessed as growth inhibition after 24 hrs by MTT assay. The class given is functional, cell-based.
Conditions: not given
The gist of the method:
(§3)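 Confluent cells in 6-well plates treated 24 h with a range of concentrations, then washed with PBS. MTT (0.5 mg/ml in PBS) added for 4 h at 37 °C, 5% CO₂. Dye dissolved in 0.1 mol/l HCl in isopropanol and read at 570 nm. Viability given as % of untreated control, run in triplicate. IC50 taken from dose-response curves as 50% viable cells versus control.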
A general note: Tetrazolium dyes change colour on reduction, which living cells bring about.
As for `CCOc1ccc(S(=O)(=O)N2CCCC2)cc1-c1nnc2c(n1)c(C)nn2C`, the “growth inhibition (GI)” value is “Dose-dependent effect”.

Regarding `CCOc1ccc(S(=O)(=O)N2CCCCC2)cc1-c1nnc2c(n1)c(C)nn2C`, the “growth inhibition (GI)” value was “Dose-dependent effect”.

`CCOc1ccc(S(=O)(=O)N2CCN(C)CC2)cc1-c1nnc2c(n1)c(C)nn2C`: the “growth inhibition (GI)” value is “Dose-dependent effect”.

Consider `CCOc1ccc(S(=O)(=O)NCCN)cc1-c1nnc2c(n1)c(C)nn2C`, for which the “growth inhibition (GI)” value is “Dose-dependent effect”.

As for `O=C(O)CCCc1ccc(N(CCCl)CCCl)cc1` [CHLORAMBUCIL], the “growth inhibition (GI)” value is “Dose-dependent effect”.

`CCOc1ccc(S(=O)(=O)NCCN2CCOCC2)cc1-c1nnc2c(n1)c(C)nn2C`: the “growth inhibition (GI)” value is “Dose-dependent effect”.

The same assay, now with this note: MCF7, 24 h.
For the compound `CCOc1ccc(S(=O)(=O)N2CCCC2)cc1-c1nnc2c(n1)c(C)nn2C`, the concentration for half-maximal inhibition (IC50) turned out to be 112 µM.

In the case of `CCOc1ccc(S(=O)(=O)N2CCCCC2)cc1-c1nnc2c(n1)c(C)nn2C`, the IC50 was found to be 105 µM.

On to `CCOc1ccc(S(=O)(=O)N2CCN(C)CC2)cc1-c1nnc2c(n1)c(C)nn2C`, for which the IC50 turned out to be 110 µM.

Take `CCOc1ccc(S(=O)(=O)NCCN)cc1-c1nnc2c(n1)c(C)nn2C`: the IC50 was determined as 190 µM.

For the compound `CCOc1ccc(S(=O)(=O)NCCN2CCOCC2)cc1-c1nnc2c(n1)c(C)nn2C`, the IC50 came to 132 µM.

The next assay relates to MDA-MB-231. Briefly: Cytotoxicity against human MDA-MB-231 cells assessed as growth inhibition after 24 hrs by MTT assay. The class given is functional, cell-based.
Conditions: not given
The method, boiled down: as §3
Regarding `CCOc1ccc(S(=O)(=O)N2CCCC2)cc1-c1nnc2c(n1)c(C)nn2C`, the “growth inhibition (GI)” value is “Dose-dependent effect”.

For the compound `CCOc1ccc(S(=O)(=O)N2CCCCC2)cc1-c1nnc2c(n1)c(C)nn2C`, the “growth inhibition (GI)” value was “Dose-dependent effect”.

As to `CCOc1ccc(S(=O)(=O)N2CCN(C)CC2)cc1-c1nnc2c(n1)c(C)nn2C`, the “growth inhibition (GI)” value is “Dose-dependent effect”.

Consider `CCOc1ccc(S(=O)(=O)NCCN)cc1-c1nnc2c(n1)c(C)nn2C`, for which the “growth inhibition (GI)” value was “Dose-dependent effect”.

In the case of `O=C(O)CCCc1ccc(N(CCCl)CCCl)cc1` [CHLORAMBUCIL], the “growth inhibition (GI)” value is “Dose-dependent effect”.

Take `CCOc1ccc(S(=O)(=O)NCCN2CCOCC2)cc1-c1nnc2c(n1)c(C)nn2C`: the “growth inhibition (GI)” value is “Dose-dependent effect”.

Still in this assay, the particulars now being: MDA-MB-231, 24 h.
In the case of `CCOc1ccc(S(=O)(=O)N2CCCC2)cc1-c1nnc2c(n1)c(C)nn2C`, the IC50 amounted to 120 µM.

Consider `CCOc1ccc(S(=O)(=O)N2CCCCC2)cc1-c1nnc2c(n1)c(C)nn2C`, for which the 50% inhibitory concentration (IC50) was found to be 98 µM.

Turning to `CCOc1ccc(S(=O)(=O)N2CCN(C)CC2)cc1-c1nnc2c(n1)c(C)nn2C`, the half-inhibitory concentration (IC50) was 115 µM.

With `CCOc1ccc(S(=O)(=O)NCCN)cc1-c1nnc2c(n1)c(C)nn2C`, the IC50 was above 200 µM.

In the case of `CCOc1ccc(S(=O)(=O)NCCN2CCOCC2)cc1-c1nnc2c(n1)c(C)nn2C`, the IC50 is 136 µM.

The target in a further assay is Carbonic anhydrase 12 (Homo sapiens, UniProt O43570). Briefly: Inhibition of human carbonic anhydrase 12-mediated CO2 hydration preincubated for 15 mins by stopped-flow assay.
Sequence of Carbonic anhydrase 12 (O43570 whole entry): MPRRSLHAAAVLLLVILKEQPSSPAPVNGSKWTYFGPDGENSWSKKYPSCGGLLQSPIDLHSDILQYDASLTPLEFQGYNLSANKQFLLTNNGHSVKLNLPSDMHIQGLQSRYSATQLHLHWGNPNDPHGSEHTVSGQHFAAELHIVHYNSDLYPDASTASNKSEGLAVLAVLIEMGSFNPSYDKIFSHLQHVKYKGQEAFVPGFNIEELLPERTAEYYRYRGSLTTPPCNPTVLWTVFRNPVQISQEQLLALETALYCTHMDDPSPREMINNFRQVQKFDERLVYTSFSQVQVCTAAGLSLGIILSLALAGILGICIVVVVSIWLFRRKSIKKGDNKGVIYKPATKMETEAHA
Conditions: not given
As to `Cc1nn(C)c2nnc(Nc3ccc(S(N)(=O)=O)cc3)nc12`, the affinity corresponds to a Ki of 0.0079 µM.

As to `Cc1nn(C)c2nnc(Nc3ccccc3)nc12`, the Ki was determined as 0.009 µM.

In the case of `Cc1nn(C)c2nnc(S(C)(=O)=O)nc12`, the Ki amounted to 0.0066 µM.

The target of a further assay is Carbonic anhydrase 9 (Homo sapiens, UniProt Q16790). Briefly: Inhibition of human carbonic anhydrase 9-mediated CO2 hydration preincubated for 15 mins by stopped-flow assay.
Conditions: not given
Compound `Cc1nn(C)c2nnc(Nc3ccc(S(N)(=O)=O)cc3)nc12` came in with an inhibition constant Ki of 0.0438 µM.

`Cc1nn(C)c2nnc(Nc3ccccc3)nc12` returned a Ki of 0.082 µM.

Consider `Cc1nn(C)c2nnc(S(C)(=O)=O)nc12`, for which the affinity, expressed as Ki, was 0.089 µM.
